Source: ChEMBL document CHEMBL1127751, “Novel Asp32-replacement tetrapeptide analogues as potent and selective CCK-A agonists” (J Med Chem, 1994)
Starred links: 1 amine or outer side, 2 acyl side, 3 side chain; linkers in the order of their positions; H or OH if unused. Non-standard residues stand in square brackets, D forms with d. Residues, ends and D or L forms follow the SMILES beside them. Groups on a side chain read outwards from the residue. ξ: configuration not given here. *: point of attachment. NMeF = CN[C@@H](Cc1ccccc1)C(=O)O; ξW = NC(Cc1c[nH]c2ccccc12)C(=O)O; NH(2-Me-phenyl) = Cc1ccccc1N*; ξNMeF = CNC(Cc1ccccc1)C(=O)O; β3hP = O=C(O)C[C@@H]1CCCN1; ξF = NC(Cc1ccccc1)C(=O)O; Boc = CC(C)(C)OC(=O)*; CO = O=C([*:1])[*:2]; Sar = CNCC(=O)O

What was measured:
[1] = molecular target: T1, Cholecystokinin receptor type A (Cavia porcellus) (UniProt Q63931); assay: Percent response in PI hydrolysis relative to maximal response elicited by CCK-8 in guinea pig at 10e-6 M
T1 sequence (whole entry): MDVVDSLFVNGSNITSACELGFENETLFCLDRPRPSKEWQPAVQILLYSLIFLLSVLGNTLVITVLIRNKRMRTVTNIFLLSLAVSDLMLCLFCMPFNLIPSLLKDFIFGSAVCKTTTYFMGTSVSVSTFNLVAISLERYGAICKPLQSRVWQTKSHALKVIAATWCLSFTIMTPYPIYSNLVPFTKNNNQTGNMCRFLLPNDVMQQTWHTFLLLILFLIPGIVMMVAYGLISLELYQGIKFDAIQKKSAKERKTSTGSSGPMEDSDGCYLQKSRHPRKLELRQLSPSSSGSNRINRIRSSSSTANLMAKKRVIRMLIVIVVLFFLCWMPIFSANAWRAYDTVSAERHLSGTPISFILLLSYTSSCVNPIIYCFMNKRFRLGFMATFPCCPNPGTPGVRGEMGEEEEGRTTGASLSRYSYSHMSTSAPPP

[2] = molecular target: T2, Cholecystokinin receptor type A (Cavia porcellus, UniProt Q63931); assay: Concentration that inhibited 50% of specific binding of [125I]Bolton-Hunter CCK-8 binding in guinea pig pancreas
T2 sequence (Q63931 whole entry): T1 sequence (whole entry)

[3] = tested on: Cholecystokinin receptor type B (Cavia porcellus); assay: Percent inhibition of specific [125I]Bolton-Hunter CCK-8 binding in guinea pig cortex at 10e-6 M
Rattus norvegicus = species: Rattus norvegicus; assay: Dose required to reduce food intake by 50% in rats; type: functional
Procedure, shortened: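 Rats dosed intraperitoneally in nmol/kg, with 7–8 animals per group in each experiment. Food intake was compared with vehicle controls. The dose reducing intake by 50% was calculated from the dose–response data and reported with an interval.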

Cc1ccccc1NC(=O)NCCCC[C@H](NC(=O)C(Cc1c[nH]c2ccccc12)NC(=O)OC(C)(C)C)C(=O)N(C)CCCC(=O)N(C)C(Cc1ccccc1)C(N)=O (stereo not given in full)
PI hydrolysis [1]: 64% | IC50 [2]: 0.019 µM | inhibition [3]: 4%

Cc1ccccc1NC(=O)NCCCC[C@H](NC(=O)C(Cc1c[nH]c2ccccc12)NC(=O)OC(C)(C)C)C(=O)NCCCC(=O)N(C)C(Cc1ccccc1)C(N)=O (stereo not given in full)
PI hydrolysis [1]: 67% | IC50 [2]: 0.027 µM | inhibition [3]: 11%

Cc1ccccc1NC(=O)NCCCC[C@H](NC(=O)[C@H](Cc1c[nH]c2ccccc12)NC(=O)OC(C)(C)C)C(=O)NCC(=O)N[C@@H](Cc1ccccc1)C(N)=O (Boc-WK([CO-NH(2-Me-phenyl)])GF-NH2)
IC50 [2]: 0.921 µM

Cc1ccccc1NC(=O)NCCCC[C@H](NC(=O)C(Cc1c[nH]c2ccccc12)NC(=O)OC(C)(C)C)C(=O)N1CCC[C@H]1CC(=O)N(C)C(Cc1ccccc1)C(N)=O (stereo partly drawn) (Boc-[ξW]K([CO-NH(2-Me-phenyl)])[β3hP][ξNMeF]-NH2)
PI hydrolysis [1]: 92% | IC50 [2]: 0.017 µM | inhibition [3]: 13%

Cc1ccccc1NC(=O)NCCCC[C@H](NC(=O)C(Cc1c[nH]c2ccccc12)NC(=O)OC(C)(C)C)C(=O)NCC(=O)NC(Cc1ccccc1)C(N)=O (stereo not given in full) (Boc-[ξW]K([CO-NH(2-Me-phenyl)])G[ξF]-NH2)
PI hydrolysis [1]: 17% | inhibition [3]: 14%

Cc1ccccc1NC(=O)NCCCC[C@H](NC(=O)C(Cc1c[nH]c2ccccc12)NC(=O)OC(C)(C)C)C(=O)N(C)CCC(=O)NC(Cc1ccccc1)C(N)=O (stereo not given in full)
PI hydrolysis [1]: 61% | IC50 [2]: 0.062 µM | inhibition [3]: 14%

Cc1ccccc1NC(=O)NCCCC[C@H](NC(=O)C(Cc1c[nH]c2ccccc12)NC(=O)OC(C)(C)C)C(=O)N(C)CCC(=O)N(C)C(Cc1ccccc1)C(N)=O (stereo not given in full)
PI hydrolysis [1]: 36% | IC50 [2]: 0.007 µM

Cc1ccccc1NC(=O)NCCCC[C@H](NC(=O)C(Cc1c[nH]c2ccccc12)NC(=O)OC(C)(C)C)C(=O)NCCC(=O)N(C)C(Cc1ccccc1)C(N)=O (stereo not given in full)
PI hydrolysis [1]: 47% | IC50 [2]: 0.027 µM | inhibition [3]: 9%

Cc1ccccc1NC(=O)NCCCC[C@H](NC(=O)[C@H](Cc1c[nH]c2ccccc12)NC(=O)OC(C)(C)C)C(=O)N(C)CC(=O)N[C@@H](Cc1ccccc1)C(N)=O (Boc-WK([CO-NH(2-Me-phenyl)])[Sar]F-NH2)
IC50 [2]: 0.265 µM

Cc1ccccc1NC(=O)NCCCC[C@H](NC(=O)C(Cc1c[nH]c2ccccc12)NC(=O)OC(C)(C)C)C(=O)N[C@@H]1CC(=O)N([C@@H](Cc2ccccc2)C(N)=O)C1 (stereo not given in full)
PI hydrolysis [1]: 89% | ED50 (Rattus norvegicus): 0.03 µmol/kg | IC50 [2]: 0.016 µM | inhibition [3]: 39%

Cc1ccccc1NC(=O)NCCCC[C@H](NC(=O)[C@H](Cc1c[nH]c2ccccc12)NC(=O)OC(C)(C)C)C(=O)NCC(=O)N(C)[C@@H](Cc1ccccc1)C(N)=O (Boc-WK([CO-NH(2-Me-phenyl)])G[NMeF]-NH2)
IC50 [2]: 0.141 µM

Cc1ccccc1NC(=O)NCCCC[C@H](NC(=O)C(Cc1c[nH]c2ccccc12)NC(=O)OC(C)(C)C)C(=O)N(C)CCCC(=O)NC(Cc1ccccc1)C(N)=O (stereo not given in full)
PI hydrolysis [1]: 8% | IC50 [2]: 0.393 µM | inhibition [3]: 11%

Cc1ccccc1NC(=O)NCCCC[C@H](NC(=O)C(Cc1c[nH]c2ccccc12)NC(=O)OC(C)(C)C)C(=O)N1CCC(=O)N(C(Cc2ccccc2)C(N)=O)CC1 (stereo not given in full)
PI hydrolysis [1]: 1% | IC50 [2]: 0.75 µM | inhibition [3]: 8%

Cc1ccccc1NC(=O)NCCCC[C@H](NC(=O)C(Cc1c[nH]c2ccccc12)NC(=O)OC(C)(C)C)C(=O)NCCCCCC(=O)N(C)C(Cc1ccccc1)C(N)=O (stereo not given in full)
PI hydrolysis [1]: 4% | IC50 [2]: 1.33 µM

Cc1ccccc1NC(=O)NCCCC[C@H](NC(=O)C(Cc1c[nH]c2ccccc12)NC(=O)OC(C)(C)C)C(=O)NCCCCCC(=O)NC(Cc1ccccc1)C(N)=O (stereo not given in full)
PI hydrolysis [1]: 5% | IC50 [2]: 1.2 µM | inhibition [3]: 6%

Cc1ccccc1NC(=O)NCCCC[C@H](NC(=O)C(Cc1c[nH]c2ccccc12)NC(=O)OC(C)(C)C)C(=O)NCC(=O)N(C)C(Cc1ccccc1)C(N)=O (stereo not given in full) (Boc-[ξW]K([CO-NH(2-Me-phenyl)])G[ξNMeF]-NH2)
PI hydrolysis [1]: 28% | inhibition [3]: 0%

Cc1ccccc1NC(=O)NCCCC[C@H](NC(=O)C(Cc1c[nH]c2ccccc12)NC(=O)OC(C)(C)C)C(=O)N(C)CC(=O)NC(Cc1ccccc1)C(N)=O (stereo not given in full) (Boc-[ξW]K([CO-NH(2-Me-phenyl)])[Sar][ξF]-NH2)
PI hydrolysis [1]: 24% | inhibition [3]: 5%

Cc1ccccc1NC(=O)NCCCC[C@H](NC(=O)C(Cc1c[nH]c2ccccc12)NC(=O)OC(C)(C)C)C(=O)NCCCC(=O)NC(Cc1ccccc1)C(N)=O (stereo not given in full)
PI hydrolysis [1]: 9% | IC50 [2]: 0.749 µM | inhibition [3]: 11%

Cc1ccccc1NC(=O)NCCCC[C@H](NC(=O)C(Cc1c[nH]c2ccccc12)NC(=O)OC(C)(C)C)C(=O)N1CCC[C@H]1CC(=O)NC(Cc1ccccc1)C(N)=O (stereo partly drawn) (Boc-[ξW]K([CO-NH(2-Me-phenyl)])[β3hP][ξF]-NH2)
PI hydrolysis [1]: 68% | IC50 [2]: 0.239 µM

Cc1ccccc1NC(=O)NCCCC[C@H](NC(=O)[C@H](Cc1c[nH]c2ccccc12)NC(=O)OC(C)(C)C)C(=O)N(C)CC(=O)N(C)[C@@H](Cc1ccccc1)C(N)=O (Boc-WK([CO-NH(2-Me-phenyl)])[Sar][NMeF]-NH2)
IC50 [2]: 0.084 µM

Cc1ccccc1NC(=O)NCCCC[C@H](NC(=O)C(Cc1c[nH]c2ccccc12)NC(=O)OC(C)(C)C)C(=O)NCCCCC(=O)NC(Cc1ccccc1)C(N)=O (stereo not given in full)
PI hydrolysis [1]: 2% | IC50 [2]: 1.8 µM

Cc1ccccc1NC(=O)NCCCC[C@H](NC(=O)C(Cc1c[nH]c2ccccc12)NC(=O)OC(C)(C)C)C(=O)NCCC(=O)NC(Cc1ccccc1)C(N)=O (stereo not given in full)
PI hydrolysis [1]: 16% | IC50 [2]: 0.126 µM

Cc1ccccc1NC(=O)NCCCC[C@H](NC(=O)C(Cc1c[nH]c2ccccc12)NC(=O)OC(C)(C)C)C(=O)N(C)CC(=O)N(C)C(Cc1ccccc1)C(N)=O (stereo not given in full) (Boc-[ξW]K([CO-NH(2-Me-phenyl)])[Sar][ξNMeF]-NH2)
PI hydrolysis [1]: 33%

Cc1ccccc1NC(=O)NCCCC[C@H](NC(=O)C(Cc1c[nH]c2ccccc12)NC(=O)OC(C)(C)C)C(=O)NCCCCC(=O)N(C)C(Cc1ccccc1)C(N)=O (stereo not given in full)
PI hydrolysis [1]: 7% | IC50 [2]: 1.18 µM | inhibition [3]: 7%
